Experimental data taken from publication PMC4948641 (ChemMedChem, 2015).
Values joined by “and” are separate entries in the source; they are usually repeats but may differ in a detail not shown here. Equal values may be shown once.

How the values were obtained:
[1] = hepatic microsome stability, mouse; type: in vitro ADME; conditions: liver microsomes, hepatic microsome stability (% remaining after 1 h)
[2] = plasma protein binding, human; type: in vitro ADME
[3] = system: mitochondrial permeability transition pore (PTP); assay: CRC of permeabilized HeLa cells; type: cell-based, human
Procedure, shortened: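 Ca2+ retention capacity was measured in permeabilized HeLa cells, 0.8 million cells per condition. The test compound was applied across a concentration range. Results are expressed as the compound-to-solvent CRC ratio, average ± SEM of ≥4 experiments.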

[4] = system: mitochondrial permeability transition pore (PTP); assay: CRC assay in CyPD-null mouse liver mitochondria; type: biochemical
Procedure, shortened: (§1)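 Isolated mouse liver mitochondria from wild-type or CyPD-knockout mice were used. Ca2+ retention capacity was taken as the amount of Ca2+ needed to open the pore. Mitochondria were treated across a concentration range of test compound or solvent, and results were expressed as the compound-to-solvent CRC ratio. Values are the average ± SEM of ≥4 experiments.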

aqueous stability = type: physicochemical
HeLa cells [5] = assay: HeLa cell proliferation after 24-hour treatment; type: cell-based, human; conditions: ≤ 10 μM
Procedure, shortened: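 HeLa cells were treated with the test compound at the indicated concentrations for 24 hours, and proliferation was then assessed. Values are the average ± SEM of ≥4 experiments.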

[6] = system: isolated mouse liver mitochondria; assay: mitochondrial respiration in isolated mouse liver mitochondria; type: biochemical
Procedure, shortened: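 Isolated mouse liver mitochondria were treated with the test compound or solvent, and respiration was measured. Results are expressed as respiratory control ratio, reflecting the capacity to generate ATP. Values are the average ± SEM of ≥4 experiments.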

[7] = system: mitochondrial permeability transition pore (PTP); assay: Ca2+-induced mitochondrial swelling assay; type: biochemical; conditions: read-out: mitochondrial swelling EC50; isolated mouse liver mitochondria; 50 μM Ca2+
Procedure, shortened: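 Mitochondria isolated from mouse liver take up 50 μM Ca2+ to trigger pore-dependent swelling. Swelling is followed across a range of test compound concentrations. Data are the average ± SEM of ≥ 4 experiments.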

plasma stability, human = type: in vitro ADME
BBB PAMPA permeability = type: in vitro ADME; conditions: pH 7.4
[8] = system: mitochondrial permeability transition pore (PTP); assay: Ca2+ retention capacity; type: biochemical; conditions: isolated mouse liver mitochondria
Procedure, shortened: as §1

HeLa cells [9] = assay: oxygen-consumption rate of intact HeLa cells; type: cell-based, human; conditions: ≤ 10 μM
IMM potential = assay: Rhodamine 123 uptake counterscreen; type: biochemical; conditions: read-out: Rh123 uptake EC50, isolated mouse liver mitochondria
Procedure, shortened: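 Isolated mouse liver mitochondria took up rhodamine 123 as a read-out of inner-membrane potential. The test compound was applied in a concentration series, and interference with Rh123 uptake was recorded. Values are the average ± SEM of ≥4 experiments.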

[10] = plasma protein binding, mouse; type: in vitro ADME
[11] = aqueous solubility in 1xPBS; type: physicochemical
PAMPA permeability = type: in vitro ADME; conditions: Pe
[12] = chemical stability with 5x DTT; type: physicochemical
[13] = system: Fa2N-4 immortalized human hepatocytes; assay: toxicity towards Fa2N-4 immortalized human hepatocytes; type: cell-based
[14] = as above; type: cell-based; conditions: human, Fa2N-4 immortalized hepatocytes
[15] = hepatic microsome stability, human; type: in vitro ADME; conditions: liver microsomes, hepatic microsome stability (% remaining after 1 h)
plasma stability, mouse = type: in vitro ADME

## O=C(Nc1ccc(CN2CCCCC2)cc1)c1cc(Cl)cc(OCc2ccccc2)c1 [Compound 4, 3-(benzyloxy)-5-chloro-N-(4-(piperidin-1-ylmethyl)phenyl)benzamide]
[1]; +NADPH
  remaining at 1 h: 30%
[1]; -NADPH
  remaining at 1 h: 74%
[2]
  fraction unbound at 1 μM: 0.008
  fraction unbound at 10 μM: 0.008
[3]
  effect on CRC of permeabilized HeLa cells: concentration-dependent increase
[4]
  increase in CRC in CyPD-null mouse liver mitochondria: 7 fold
Aqueous stability
  aqueous stability (1:1 PBS/acetonitrile), % parent remaining after 48 h: 93.4%
HeLa cells [5]
  effect on HeLa cell proliferation: no effect
[6]; 5 μM
  effect on ATP synthesis: no effect
[6]; ≤ 10 μM, isolated mouse liver mitochondria
  respiratory control ratios, FCCP-stimulated and oligomycin-sensitive respiration: No significant differences
[7]
  EC50: 0.28 ± 0.024 µM
Plasma stability, human
  remaining at 3 h: 39%
BBB PAMPA permeability
  Papp: 113 ×10⁻⁶ cm/s
[8]; 12.5 μM, compound-to-solvent CRC ratio
  CRC/CRC0 at 12.5 μM: 19.5 ± 1.7
[8]
  maximum CRC ratio relative to CsA-treated mitochondria: about 4 times
HeLa cells [9]
  FCCP-stimulated and oligomycin-sensitive respiration (OCR): No significant differences
IMM potential
  EC50: 24.5 ± 1.12 µM
[10]
  fraction unbound at 1 μM: 0.007
  fraction unbound at 10 μM: 0.017
[11]; pH 5, aqueous buffer
  solubility: 22.8 µg/mL and 52.5 µM
[11]; pH 6.2, aqueous buffer
  solubility: 22.6 µg/mL and 52.1 µM
[11]; pH 7.4, aqueous buffer
  solubility: 0.64 µg/mL and 1.5 µM
PAMPA permeability; Donor pH 5.0, Acceptor pH 7.4
  Papp: 1300 ×10⁻⁶ cm/s
PAMPA permeability; Donor pH 6.2, Acceptor pH 7.4
  Papp: 1340 ×10⁻⁶ cm/s
[12]
  chemical stability with 5× DTT, % parent remaining after 8 h: 91%
[13]
  selectivity, Fa2N-4 LC50 compared to mitochondrial swelling EC50: 114 fold
[14]
  CC50: 32 µM
[15]; +NADPH
  remaining at 1 h: 61%
[15]; -NADPH
  remaining at 1 h: 67%
Plasma stability, mouse
  remaining at 3 h: 35%
